Source: ChEMBL document CHEMBL4732148 (Eur J Med Chem, 2021)
pIC50: −log10 of the molar value. Active and inactive are the calls of the source. The rule behind the calls is not given here.

Tests used:
[1] = Stability in pH 1 aqueous buffer assessed as parent compound remaining at 200 uM measured after 4 hrs by UV spectrophotometry; format: physicochemical; conditions: read-out: Stabilty
In short: (§1)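 Compound diluted to […] in aqueous buffers at pH 1.0, 2.0, 4.0, 6.0 or 8.0 and held 4 h at 40 °C. Intact prodrug separated by reverse-phase HPLC. 260 nm peak area after incubation compared with untreated prodrug, giving % remaining.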

HepG2 = test: Cytotoxicity against human HepG2 cells assessed as reduction in cell viability measured after 96 hrs by celltiter-glo assay; format: functional; conditions: read-out: TC50 (the source's name)
[2] = Toxicity in human Huh-7 cells assessed as reduction in cell viability measured after 96 hrs by celltiter-glo assay; format: cell-based; conditions: read-out: TC50
Hepatitis C virus [3] = test: Antiviral activity against HCV infected in human Huh-7 cells assessed as reduction in viral replication at 25 to 1000 nM measured after 48 hrs in presence of cytidine by luciferase reporter gene assay; format: functional, organism-based; conditions: Hepacivirus hominis, dose 25-1000 nM
In short: (§2)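 Huh7 cells carrying an HCV luciferase replicon, grown in DMEM with 10% FBS and G418. Cells treated 48 h continuously with compound at 25–1,000 nM, either alone or together with 50 µM cytidine or 2′-deoxycytidine. Luciferase activity read in lysates. Three biological replicates, SD.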

Hepatitis C virus [4] = test: Antiviral activity against HCV infected in human Huh-7 cells assessed as reduction in viral replication measured after 48 hrs by luciferase reporter gene assay; format: functional, organism-based, Hepacivirus hominis; conditions: Huh-7, 48 h
In short: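 Replicon-bearing Huh7 cells seeded at 10,000/well and allowed to attach for 24 h at 37 °C. Triplicate biological wells then treated 48 h with compound in DMEM, 10% FBS, 0.5% DMSO final. Bright-Glo luminescence expressed relative to untreated cells. IC50 from a four-parameter logistic fit.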

[5] = Stability in pH 8 aqueous buffer assessed as parent compound remaining at 200 uM measured after 4 hrs by UV spectrophotometry; format: physicochemical; conditions: read-out: Stabilty; in short: as §1
[6] = Stability in pH 4 aqueous buffer assessed as parent compound remaining at 200 uM measured after 4 hrs by UV spectrophotometry; format: physicochemical; conditions: read-out: Stabilty; in short: as §1
[7] = Stability in pH 2 aqueous buffer assessed as parent compound remaining at 200 uM measured after 4 hrs by UV spectrophotometry; format: physicochemical; conditions: read-out: Stabilty; in short: as §1
[8] = Cytotoxicity against human Huh-7 cells assessed as reduction in cell viability measured after 48 hrs in presence of ENT1 inhibitor NBTI […]; format: cell-based; conditions: with NBTI (ENT1 inhibitor; concentration not stated), read-out: TC50
[9] = Cytotoxicity against human MCF7 cells assessed as reduction in cell viability measured after 96 hrs by celltiter-glo assay; format: cell-based; conditions: read-out: TC50
[10] = Cytotoxicity against HEK293 cells assessed as reduction in cell viability measured after 96 hrs by celltiter-glo assay; format: cell-based; conditions: human, read-out: TC50
Hepatitis C virus [11] = test: Antiviral activity against HCV infected in human Huh-7 cells assessed as reduction in viral replication at 25 to 1000 nM measured after 48 hrs in presence of deoxycytidine by luciferase reporter gene assay; format: functional, organism-based; conditions: Hepacivirus hominis, dose 25-1000 nM; in short: as §2
[12] = Stability in pH 6 aqueous buffer assessed as parent compound remaining at 200 uM measured after 4 hrs by UV spectrophotometry; format: physicochemical; conditions: read-out: Stabilty; in short: as §1
Hepatitis C virus [13] = test: Antiviral activity against HCV infected in human Huh-7 cells assessed as reduction in viral replication at 500 nM measured within 6 hrs by luciferase reporter gene assay; format: functional, Hepacivirus hominis; set-up: scale not given: the % may be the effect or the level left; conditions: time hrs <=6
In short: (§3)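 Huh7 luciferase replicon cells treated with 500 nM compound or mock for up to 48 h. Cells were lysed at various times and the lysates snap-frozen in liquid nitrogen. All lysates were then assayed for luciferase together.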

[14] = Cytotoxicity against human BXPC-3 cells assessed as reduction in cell viability measured after 96 hrs by celltiter-glo assay; format: cell-based; conditions: read-out: TC50
Hepatitis C virus [15] = test: Antiviral activity against HCV infected in human Huh-7 cells assessed as reduction in viral replication preincubated for 2 hrs followed by replacement with fresh culture medium and measured after 46 hrs by luciferase reporter gene assay; format: functional, organism-based, Hepacivirus hominis
In short: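 HCV luciferase-replicon Huh7 cells were seeded at 10,000 cells/well and allowed 24 h to attach. Three biological replicates were exposed to graded compound in DMEM/10% FBS/0.5% DMSO for 2 h only, then the medium was replaced with fresh growth medium for 46 h at 37 °C.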

Hepatitis C virus [16] = test: Synergistic antiviral activity against HCV infected in human Huh-7 cells assessed as reduction in viral replication measured after 48 hrs in presence of NS5A inhibitor daclatasvir. by luciferase reporter gene assay; format: functional, organism-based; conditions: Hepacivirus hominis
In short: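 Replicon Huh7 cells treated 48 h with compound across 0.001–10,000 nM, each series at a fixed daclatasvir level from 0.005–0.025 nM. Luciferase read as above. A, B and C from the fits gave compound IC50 at each daclatasvir concentration, and these were plotted on an isobologram.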

[17] = Ratio of gemcitabine TC50 to test compound TC50 for cytotoxicity against human BXPC-3 cells assessed as reduction in cell viability; format: cell-based
Hepatitis C virus [18] = test: Ratio of IC50 for antiviral activity against HCV infected in human Huh-7 cells assessed as reduction in viral replication preincubated for 2 hrs followed by replacement with fresh culture medium and measured after 46 hrs by luciferase reporter gene assay to IC50 for antiviral activity against HCV infected in human Huh-7 cells assessed as reduction in viral replication measured after 48 hrs by …; format: functional, Hepacivirus hominis
[19] = Ratio of gemcitabine TC50 to test compound TC50 for cytotoxicity against human MCF7 cells assessed as reduction in cell viability; format: cell-based
[20] = Ratio of IC50 for antiviral activity against HCV infected in human Huh-7 cells in presence of human carboxylesterase 1/2 inhibitor benzil to antiviral activity against HCV infected in human Huh-7 cells in absence of human carboxyesterases1/2 inhibitor benzil; format: functional, Hepacivirus hominis
[21] = Cytotoxicity against human Huh-7 cells assessed as reduction in cell viability measured after 48 hrs by celltiter-glo assay; format: cell-based; conditions: read-out: TC50
Hepatitis C virus [22] = test: Antiviral activity against HCV infected in human Huh-7 cells assessed as reduction in viral replication measured after 48 hrs in presence of esterase inhibitor bis-p-nitrophenyl phosphate by luciferase reporter gene assay; format: functional, organism-based, Hepacivirus hominis; conditions: Huh-7, 48 h
Hepatitis C virus [23] = test: Antiviral activity against HCV infected in human Huh-7 cells assessed as reduction in viral replication at 500 nM measured after 36 hrs by luciferase reporter gene assay; format: functional, organism-based; conditions: Hepacivirus hominis; in short: as §3
Hepatitis C virus [24] = test: Antiviral activity against HCV infected in human Huh-7 cells assessed as reduction in viral replication at 500 nM measured after 24 to 30 hrs by luciferase reporter gene assay; format: functional, Hepacivirus hominis; set-up: scale not given: the % may be the effect or the level left; conditions: time 24-30 hrs; in short: as §3
Hepatitis C virus [25] = test: Synergistic antiviral activity against HCV infected in human Huh-7 cells assessed as reduction in viral replication measured after 48 hrs in presence of NS5B inhibitor PSI-6130. by luciferase reporter gene assay; format: functional, organism-based; conditions: Hepacivirus hominis
[26] = Ratio of IC50 for antiviral activity against HCV infected in human Huh-7 cells in presence of esterase inhibitor bis-p-nitrophenyl phosphate to antiviral activity against HCV infected in human Huh-7 cells in absence of esterase inhibitor bis-p-nitrophenyl phosphate; format: functional, Hepacivirus hominis
[27] = Prodrug conversion assessed as human carboxylesterase 1/2-mediated gemcitabine release measured after 1 hr by HPLC analysis; format: ADME
Hepatitis C virus [28] = test: Antiviral activity against HCV infected in human Huh-7 cells assessed as reduction in viral replication measured after 48 hrs in presence of human carboxylesterase 1/2 inhibitor benzil by luciferase reporter gene assay; format: functional, organism-based, Hepacivirus hominis; conditions: Huh-7, 48 h
In short: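 Huh7 cells carrying an HCV luciferase-reporter replicon, grown with 10% FBS and G418, were seeded at 10,000 cells/well and left 24 h to attach. Three biological replicates were treated with graded compound in DMEM/10% FBS/0.5% DMSO with benzil present, for 48 h at 37 °C. Bright-Glo luciferase was read, and IC50 came from a four-parameter logistic fit.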

Hepatitis C virus [29] = test: Antiviral activity against HCV infected in human Huh-7 cells assessed as reduction in viral replication at 500 nM measured after 48 hrs by luciferase reporter gene assay; format: functional, organism-based; conditions: Hepacivirus hominis; in short: as §3

Row | SMILES | remaining at 4 h, 200 µM [1] [%] | CC50 (HepG2) [nM] | CC50 at 96 h [2] [nM] | Activity (Hepatitis C virus [3]) | pIC50 (Hepatitis C virus [4]) | remaining at 4 h, 200 µM [5] [%] | remaining at 4 h, 200 µM [6] [%] | remaining at 4 h, 200 µM [7] [%] | CC50 at 48 h [8] [nM] | CC50 at 96 h [9] [nM] | CC50 at 96 h [10] [nM] | Activity (Hepatitis C virus [11]) | remaining at 4 h, 200 µM [12] [%] | CC50 at 96 h [14] [nM] | pIC50 (Hepatitis C virus [15]) | other results
1 | Nc1ccn([C@@H]2O[C@H](CO)[C@@H](O)C2(F)F)c(=O)n1 [GEMCITABINE] | 79 | 310 | 3400 | inactive | 7.24 | 100 | 98 | 88 | > 500000 | 67 | 560 | inactive | 100 | 2.9 | 6.77 | Activity (Hepatitis C virus [13]): 50%
2 | COc1cc(C(=O)Nc2ccn([C@@H]3O[C@H](CO)[C@@H](O)C3(F)F)c(=O)n2)cc(OC)c1OC | 86 | 1700 | 5100 | inactive | 7.31 | 82.7 | 98.6 | 87 | 398000 | 570 | 1300 | inactive | 99.5 | 1800 | 5.55 | Activity (Hepatitis C virus [16]): Active; selectivity ratio [17]: ≤ 620; Ratio IC50 (Hepatitis C virus [18]): 56; selectivity ratio [19]: ≤ 24; Ratio IC50 [20]: 2.5; CC50 at 48 h [21]: 490000 nM; pIC50 (Hepatitis C virus [22]): 7.09; Activity (Hepatitis C virus [23]): Active; Activity (Hepatitis C virus [24]): 50%; Activity (Hepatitis C virus [25]): Active; Ratio IC50 [26]: 1.6; Drug metabolism [27]: Metabolite_Detected; pIC50 (Hepatitis C virus [28]): 6.90; Activity (Hepatitis C virus [29]): Active
